A selection follows.
Apaf1 activ – activates human Apaf-1 apoptosome; O14727; Apaf-1 apoptosome caspase-3 activation, DEVD-Rh110 fluorescence; stronger effect = lower value; activity change, negative = activation, % at 20 µM; actives 0.31% (n = 330,000);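 active means activity change at or below -40% at 20 µM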
Target sequence (O14727 whole entry, looked up): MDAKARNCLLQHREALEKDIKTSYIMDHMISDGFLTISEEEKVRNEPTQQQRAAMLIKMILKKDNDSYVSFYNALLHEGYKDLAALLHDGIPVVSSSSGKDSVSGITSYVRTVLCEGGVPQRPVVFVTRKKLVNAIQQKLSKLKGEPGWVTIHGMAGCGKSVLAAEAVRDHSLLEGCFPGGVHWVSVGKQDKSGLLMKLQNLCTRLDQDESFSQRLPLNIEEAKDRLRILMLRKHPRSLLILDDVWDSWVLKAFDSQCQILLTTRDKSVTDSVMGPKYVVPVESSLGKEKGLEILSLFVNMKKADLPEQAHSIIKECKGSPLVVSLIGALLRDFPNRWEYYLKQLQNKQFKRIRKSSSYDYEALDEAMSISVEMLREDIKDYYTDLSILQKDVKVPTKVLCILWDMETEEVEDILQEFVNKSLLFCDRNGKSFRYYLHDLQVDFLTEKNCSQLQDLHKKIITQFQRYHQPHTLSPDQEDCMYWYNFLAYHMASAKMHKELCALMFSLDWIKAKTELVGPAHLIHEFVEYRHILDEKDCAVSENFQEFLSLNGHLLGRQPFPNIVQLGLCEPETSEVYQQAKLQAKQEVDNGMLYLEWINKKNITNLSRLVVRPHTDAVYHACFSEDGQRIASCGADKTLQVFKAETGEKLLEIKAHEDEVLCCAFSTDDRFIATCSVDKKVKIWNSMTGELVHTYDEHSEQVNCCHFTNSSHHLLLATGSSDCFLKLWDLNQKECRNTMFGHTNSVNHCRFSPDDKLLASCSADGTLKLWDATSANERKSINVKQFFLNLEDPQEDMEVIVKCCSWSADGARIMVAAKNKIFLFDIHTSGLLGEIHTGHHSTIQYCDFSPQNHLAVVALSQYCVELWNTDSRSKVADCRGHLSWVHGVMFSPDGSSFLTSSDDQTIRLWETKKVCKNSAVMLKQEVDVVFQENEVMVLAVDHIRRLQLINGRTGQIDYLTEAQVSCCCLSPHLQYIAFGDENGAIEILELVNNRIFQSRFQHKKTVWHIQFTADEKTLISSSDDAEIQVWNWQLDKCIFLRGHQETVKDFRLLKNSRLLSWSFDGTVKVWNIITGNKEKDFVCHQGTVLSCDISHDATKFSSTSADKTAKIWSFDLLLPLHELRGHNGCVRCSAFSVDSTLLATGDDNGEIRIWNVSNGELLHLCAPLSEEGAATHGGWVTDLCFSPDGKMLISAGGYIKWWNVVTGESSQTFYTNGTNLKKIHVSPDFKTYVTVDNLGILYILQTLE
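Material: biochemical Apaf-1 apoptosome reconstitution; Medium: 20 mM HEPES buffer, pH 7.5, containing CHAPS and BSA; Reagent: dATP, cytochrome c, and (Z-DEVD)2-Rh110 caspase-3 substrate; Times: 30 min preincubation, 50 min reaction, room temperature; Signal: Rh110 fluorescence, excitation 480 nm, emission 540 nm; Measure: Caspase-3 activity via Apaf-1.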
Rh110 act interf – interferes with Rh110 fluorescence, flagging false Apaf-1 activators. shares compounds with Apaf1 activ. Rh110 fluorescence interference, quenched caspase reaction, Ex480/Em540. fluorescence interference (activity change), % at 20 µM, hits read low. 980 tested, under 10 active. AID 504616;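 active means mean activity change at or below -40% when tested at 20 µM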
Apaf-1 act conf – Apaf-1 (human) activation, single-dose confirmed. shares compounds with Apaf1 activ. reconstituted apoptosome caspase-3 activity, DEVD-Rh110 fluorescence; stronger effect = lower value. activity change, negative = activation, % at 20 µM. actives 5% (n = 980);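 active means mean activity change at or below -40%, meaning activation of 40% or more, at 20 µM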
Fluor interf act – shows fluorescence interference in the Apaf-1 activator assay format; shares compounds with Apaf1 activ; fluorescence interference counterscreen; EC50, µM; 55 tested, under 10 active; AID 588592; call rule not given here
Starred values were filed as active, the others as inactive; / = no result shown; + = active, no number.

SMILES | Apaf1 activ | Rh110 act interf | Apaf-1 act conf | others
CC(Oc1cccc(Cl)c1)C(=O)Nc1cc(S(=O)(=O)N2CCOCC2)ccc1N1CCCCC1 (stereo not drawn) | 48 | / | /
COc1ccc(NC(=O)N2CCCC2C(=O)Nc2ccccc2)cc1 (stereo not drawn) | -41* | 1 | 13
O=C(NC(=S)Nc1ccccc1C(F)(F)F)c1ccccc1F | -244* | 14 | 17
S=C(Nc1ccc(N2CCOCC2)cc1)Nc1ccc2nc(-c3ccco3)c(-c3ccco3)nc2c1 | 41 | / | /
CC1(c2ccccc2)NC(=O)N(NC(=O)CSc2n[nH]c(N)n2)C1=O (stereo not drawn) | -279* | 1 | 2
CN(C)CCCNC(=O)C[C@H]1C[C@H](C(=O)N2CCCCC2)[C@@]2(CCc3ccccc3)c3[nH]c4ccc(Cl)cc4c3CCN2C1=O | 74 | / | /
Cc1occc1C(=O)Nc1ccc2ccccc2c1 | -351* | 1 | 15
CCc1cccc(NC(=S)Nc2cccc3ccccc23)c1 | 79 | / | /
CCCCCc1ccc(OCCCC[n+]2ccccc2)c(CCCCC)c1 | 59 | / | /
CS(=O)(=O)N(CC(=O)N1CCN(c2ccccc2)CC1)c1ccccc1Cl | -164* | 4 | 11
Cc1nnc(SCC(=O)NCc2ccco2)n1Cc1ccccc1 | -428* | -5 | 13
Cc1ccc(N/N=C2\CC(=O)c3ccccc32)cc1Cl | 76 | / | /
c1csc(Cc2nn3c(-c4ccncc4)nnc3s2)c1 | 78 | / | /
CSc1ccc(/C=N/NC(=O)CNc2cccc3ccccc23)cc1 | 86 | / | /
COCCOc1cc(NCc2ccccc2)c2ncn(C(C)C)c2c1 | 68 | / | /
COC(=O)C1=C(C)N(Cc2ccccc2)C(=NCc2cccc(Cl)c2)N[C@H]1c1ccccc1 | 56 | / | /
Nc1cc2nc3ccccc3oc-2cc1=O | 48 | / | /
O=C1Cc2ccccc2C(=O)N1OCc1ccc(Cl)cc1Cl | 68 | / | /
Cc1c(/C(O)=C2/C(=O)C(=O)N(CCN3CCOCC3)C2c2cccs2)cnn1-c1ccccc1 (stereo not drawn) | -424* | 17 | 16
CC1(OC(=O)c2cccs2)C(=O)C=C2C=C3CCCN3C=C2C1=O (stereo not drawn) | 62 | / | /
Cc1ccc(C)c(S(=O)(=O)C(C#N)c2nc3ccccc3nc2N2CCCC2)c1 (stereo not drawn) | 87 | / | /
CC(NC(=O)CC1CCCCC1)c1ccccc1 (stereo not drawn) | -109* | / | /
CC(NC(=O)c1ccccc1Cl)C(=O)O (stereo not drawn) | -532* | -1 | 3
Cc1[nH]n(-c2ccccc2)c(=O)c1/C=N/NC(=O)c1ccc(O)cc1O | 73 | / | /
CC(C)(C)NC(=O)c1cc(-c2ccc3c(c2)OCO3)nc2ccccc12 | -71* | 4 | 1
SMILES | Apaf1 activ | Rh110 act interf | Apaf-1 act conf | others
O=C(NCCC(=O)N1CCN(c2cccc(Cl)c2)CC1)c1ccc(Br)cc1 | 44 | / | /
C=CCn1c(SCC(=O)N(CC)C2CCS(=O)(=O)C2)nnc1-c1ccccc1 (stereo not drawn) | 61 | / | /
CCCCNc1cc(NC(C)=O)cc2cc(OC)c(OC)cc12 | 62 | / | /
O=C1C(=O)c2ccccc2C(O)=C1CCCCl | 83 | / | /
CCNC1=C(Cl)C(=O)c2ccccc2C1=O | 51 | / | /
CCOC(=O)c1ccc(N2CSC3=C(C#N)C(c4cccs4)CC(=O)N3C2)cc1 (stereo not drawn) | 55 | / | /
CCCCCCCCCCCCC/C=C/[C@@H](O)[C@@H](N)CO | 79 | / | /
Cc1cccc(Oc2nc(-c3ccccn3)nc3ccccc23)c1 | -553* | 12 | 12
COc1ccc(S(=O)(=O)Oc2ccc3cccc(N)c3c2)cc1 | 88 | / | /
CCN1CCN(CCNC(=O)c2cn(C(C)c3ccccc3F)nn2)CC1 (stereo not drawn) | -78* | 8 | 16
CC1=C(C#N)C(=O)N(C2CCS(=O)(=O)C2)C(=O)/C1=C\c1ccco1 (stereo not drawn) | 54 | / | /
C=CCn1c(N)c(C(=O)Nc2cccc(C)c2)c2nc3ccccc3nc21 | 48 | / | /
CCC1C(=O)N=C(SCC(=O)Nc2nc3ccccc3s2)NC1=O (stereo not drawn) | 70 | / | /
CCC(C)c1ccccc1NC(=O)COC(=O)c1ccc2[nH]c3c(c2c1)CCCC3 (stereo not drawn) | -170* | 20 | 22
CCOc1ccc(NC(=S)Nc2cccc3cnccc23)cc1 | 96 | / | /
CCC(=O)Nc1c(S(=O)(=O)c2ccc(C)cc2)c2nc3ccccc3nc2n1C(C)c1ccccc1 (stereo not drawn) | 44 | / | /
C=CCNc1oc(-c2ccc(OCC)cc2)nc1C#N | -52* | 12 | 15
Cc1sc2ncnc(N3CCC(C(=O)N(C)CC(=O)Nc4ccccc4Cl)CC3)c2c1C | 60 | / | /
CCOC(=O)c1[nH]c2ccc(OC)cc2c1NC(=O)c1nonc1C | -144* | 2 | 2
Cc1ccc(F)c(NC(=S)Nc2cccc3ccccc23)c1 | 78 | / | /
CCc1cc[n+](C2=C([O-])c3ccccc3C(=O)/C2=N\S(=O)(=O)c2cccs2)cc1 | 68 | / | /
COc1ccc(Cl)cc1C(=O)OCC(=O)NC1CCCC(C)C1C (stereo not drawn) | -41* | 12 | 15
COc1cc(/C=C2\C(=O)N(CCC#N)N=C2C)ccc1OCC(=O)Nc1ccccc1 | 93 | / | /
CCN1C(N(C)CCc2c[nH]c3ccccc23)=N[C@@H](c2cccc(C(F)(F)F)c2)C(C(=O)OC)=C1C | 55 | / | /
COc1ccc2nc3cc(Cl)ccc3c(Nc3cc(CN4CCCC4)c(O)c(CN4CCCC4)c3)c2n1 | 62 | / | /
SMILES | Apaf1 activ | Rh110 act interf | Apaf-1 act conf | others
CC1CC(C)(C)CC2(C1)NC(=O)N(CC(=O)Nc1ccc3[nH]c(=O)[nH]c3c1)C2=O (stereo not drawn) | 44 | / | /
CCCCCCCCCn1c2c(c(=N)c3c1CCC3)CCC2 | 50 | / | /
CC(=O)Nc1ccc(S(=O)(=O)NC2=C(N3CCN(c4ccc(F)cc4)CC3)C(=O)c3ccccc3C2=O)cc1 | 64 | / | /
CCc1cccc2c(C#N)cn(CCOc3ccccc3OC)c12 | -104* | 3 | 17
O=C1C(Cl)=C(NCCN2CCOCC2)C(=O)c2ccccc21 | 46 | / | /
CC(C)C[C@@H]1CN=C(N)N1C[C@@H]1CCCN1C[C@@H](C(C)C)N1C[C@@H](Cc2ccccc2)N(CCCC2CCCC2)C1=N | 55 | / | /
Cc1ccc(C(=O)N/C(=C\c2ccc(-c3ccccc3[N+](=O)[O-])o2)C(=O)NCCN(C)C)cc1 | 53 | / | /
CCN(CC)S(=O)(=O)c1ccc(/C=C/C(=O)OCC#N)cc1 | -82* | -7 | 5

Screening data deposited in PubChem BioAssay by Sanford-Burnham Center for Chemical Genomics.
